HCT116 bCat-KO: beta-catenin-lacking colon tumor cell growth suppression. HCT116 beta-catenin knockout viability, CellTiter-Glo, 60 h; hits give low values. viability, % at 10 µM. 140,000 tested, 1.5% active. AID 818;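 active means viability at or under a set limit, the compound median less 4 SD, cut at about 6% in these data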;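 further: 0% = Hyamine 1622 control at 20 µM and 100% = untreated cell control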
TNAP act hi DEA: activators of human TNAP at high phosphate acceptor concentration; 200,000 tested, under 10 active; purified TNAP, CDP-star luminescence, 1 M DEA, 30 min; hits give high values; 0 = EDTA background, 1 = DMSO-only activity; activation factor at 20 µM;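 active means activation factor at least 2 at 20 µM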
Target sequence (P05186 whole entry, looked up): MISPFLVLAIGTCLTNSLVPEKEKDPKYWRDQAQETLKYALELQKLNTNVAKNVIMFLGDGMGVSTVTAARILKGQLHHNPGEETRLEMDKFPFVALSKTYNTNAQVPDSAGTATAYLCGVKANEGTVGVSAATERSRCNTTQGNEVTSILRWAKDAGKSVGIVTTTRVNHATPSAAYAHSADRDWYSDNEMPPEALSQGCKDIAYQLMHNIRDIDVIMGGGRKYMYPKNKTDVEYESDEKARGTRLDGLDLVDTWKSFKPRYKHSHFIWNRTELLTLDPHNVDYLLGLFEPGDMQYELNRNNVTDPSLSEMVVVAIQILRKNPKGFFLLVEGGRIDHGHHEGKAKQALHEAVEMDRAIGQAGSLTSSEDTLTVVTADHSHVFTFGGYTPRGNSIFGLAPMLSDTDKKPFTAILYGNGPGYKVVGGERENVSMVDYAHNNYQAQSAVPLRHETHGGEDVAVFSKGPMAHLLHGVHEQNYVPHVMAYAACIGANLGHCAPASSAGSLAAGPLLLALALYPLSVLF
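Assay system: human TNAP; Input: enzyme diluted 1/800 final; Reagent: CDP-star luminogenic substrate at 100 µM final; Timing: 30 min, room temperature; Signal: luminescence; Evaluation: TNAP activation factor scaled between EDTA and DMSO control wells.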
TNAP inh noacc: TNAP (human) inhibition, acceptor-free conditions; P05186; purified TNAP, CDP-star luminescence, 30 min; inhibition, % at 20 µM; 200,000 tested, 0.26% active;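 active means tissue-nonspecific alkaline phosphatase inhibition above about 50% at 20 µM in the single-dose screen, limit read from the data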;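 further: 0% = DMSO negative control and 100% = EDTA positive control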
HCT116 PTEN-null: suppresses growth of cells with PTEN deletion; AID 827; HCT116 PTEN-null viability, CellTiter-Glo, 60 h; hits give low values; 140,000 tested, 1.2% active; viability, % at 10 µM;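 active means viability at or below a set limit, 4 SD under the median of all tested compounds, cut at about 3.7% in these data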;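 further: PTEN knockout HCT116 line with beta catenin targeted HCT116 as companion control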
Lmaj promast: reduces viability of Leishmania major promastigotes; resazurin fluorescence viability; inhibition, % at 10 µM; 200,000 tested, 9% active; AID 1063; in the data active means inhibition above about 50%;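 further: promastigotes grown with compound for 44 hours at 28 °C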
TNAP inh hi DEA: inhibitors of human TNAP at high phosphate acceptor concentration; purified TNAP, CDP-star luminescence, 1 M DEA; inhibition, % at 20 µM; P05186; 200,000 tested, 0.03% active;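 active means over 50% inhibition of tissue-nonspecific alkaline phosphatase at 20 µM in the single-dose screen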;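 further: plate controls were DMSO wells for no effect and EDTA-quenched wells as full inhibition for full effect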
An asterisk follows results filed as active; nt = no result shown. This is a sample that favours compounds with a hit; in the whole collection about 9.6% have one here.

SMILES | HCT116 bCat-KO | TNAP act hi DEA | TNAP inh noacc | HCT116 PTEN-null | Lmaj promast | TNAP inh hi DEA
Oc1ccccc1CN1CCC(C(O)(c2ccccc2)c2ccccc2)CC1 | 63 | 1 | 2 | 59 | 56* | -1
Oc1ccc(N=C/C=C/c2cccc(Br)c2)cc1-c1nc2ccccc2s1 | 5.1* | 0.8 | -43 | 5 | -4 | 20
Clc1ccc(-c2csc(=Nc3cccnc3)n2CCCn2ccnc2)cc1Cl | 55 | 1 | 1 | 61 | 99* | 0
CC(C)C(NS(=O)(=O)c1cccc2nsnc12)C(=O)NCc1ccc2c(c1)OCO2 (stereo unspecified) | 91 | 1 | 1 | 96 | 100* | -4
Cc1ccc(N(C(=O)CNC(=O)c2ccco2)C(C(=O)NC2CCCC2)c2cccnc2)cc1C (stereo unspecified) | 101 | 1 | -2 | 95 | -11 | -4
Cc1ccc2[nH]c(=O)c(C3C(C#N)=C(N)Oc4c3ccc3cccnc43)cc2c1 (stereo unspecified) | 10 | 1 | 1 | 8 | 96* | 2
COc1ccc2nc(N=Nc3c(O)ccc4ccccc34)sc2c1 | 5.3* | 0.8 | 18 | 7 | 99* | 18
Cc1c(Cl)cccc1NC(=O)CSc1nnc(C)n1-c1ccccc1 | 101 | 1 | -2 | 92 | -11 | 1
COC(=O)c1ccc(C(=O)OC)c(NC(=S)N2CCN(c3cccc(Cl)c3)CC2)c1 | 88 | 1 | -16 | 88 | 74* | -4
CCN1CCC(NC(=O)Nc2ccc(F)cc2)CC1 | nt | 1.1 | -10 | nt | 0 | -6
CC(CCc1ccccc1)NC(=O)CN1CCN(c2ccc(O)cc2)CC1 (stereo unspecified) | nt | 1 | -5 | nt | 64* | -2
Fc1ccccc1COc1ccc(Br)cc1CNCc1cccnc1 | nt | 1 | -6 | nt | 37 | 0
Cc1[nH]c2ccc(Br)cc2c(=O)c1CN1CCCCC1 | 95 | 1.1 | -6 | 87 | 8 | -6
c1ccc2c(c1)OCC(c1csc3ncnc(N4CCCC4)c13)O2 (stereo unspecified) | 52 | 1 | -12 | 52 | 20 | -4
CCc1ccc(OCC(=O)N/N=C(\C)c2ccc(OC(F)F)cc2)cc1 | 94 | 1 | -12 | 94 | 69* | -1
COCCNC(=O)CCc1c(C)nc2nc(-c3cc(OC)cc(OC)c3)nn2c1C | nt | 1 | 1 | nt | 1 | -3
CCOc1cc(NC(=S)NCCCN2CCOCC2)c(OCC)cc1NC(=O)c1cccc(C)c1 | nt | 1 | -4 | nt | -2 | 2
O=C(OCC(=O)c1c[nH]c2ccccc12)c1cc2ccccc2cc1O | 72 | 1 | -4 | 70 | 62* | -1
O=C(/C=C/c1ccco1)NC(=S)Nc1ccc(O)c(-c2nc3ccccc3s2)c1 | 2.2* | 0.9 | -11 | 8 | -6 | 9
COc1ccc(/C=N/n2cnc3c([nH]c4ccccc43)c2=O)cc1COc1ccccn1 | nt | 1 | -8 | nt | 7 | -1
Cc1ccc(NC(=S)N/N=C2\CC(C)(C)Oc3ccc(O)cc32)cc1 | 77 | 0.9 | 10 | 85 | -9 | 13
Clc1ccccc1OCCCCN1CCCC1 | 92 | 1.1 | -11 | 88 | 96* | -6
CCc1ccc(NC(=S)/N=C(\N)Nc2nc(C)c3cc(CC)ccc3n2)cc1 | nt | 1 | -17 | nt | 22 | -2
CC(=O)Oc1ccc2ccccc2c1C(NC(=O)Cc1ccccc1)c1ccc(Cl)cc1 (stereo unspecified) | 0.8* | 1 | -9 | 0.9* | 44 | 2
COc1ccc(O)c(CNc2ccccc2F)c1 | nt | 1 | 8 | nt | 3 | 4
SMILES | HCT116 bCat-KO | TNAP act hi DEA | TNAP inh noacc | HCT116 PTEN-null | Lmaj promast | TNAP inh hi DEA
Cc1cccc(N2CCN(C(=O)c3cc4n(n3)C(C(F)(F)F)CC(c3ccco3)N4)CC2)c1C (stereo unspecified) | 2.2* | 1 | -7 | 3.5* | 67* | -4
CCN(Cc1ccccc1)S(=O)(=O)c1cc(C(=O)NC(C)C2CC3CCC2C3)ccc1OC (stereo unspecified) | 52 | 1 | -22 | 54 | 84* | -4
CCN(c1ccccc1)S(=O)(=O)c1ccc(OC)c(NC(=O)CN(C)C)c1 | nt | 1 | -6 | nt | 16 | -5
O=C1CN(/N=C/c2ccc([N+](=O)[O-])o2)C(=O)N1 | 13 | 1 | -4 | 13 | 95* | 2
OC1CCCN(Cc2c3ccccc3cc3ccccc23)C1 (stereo unspecified) | 17 | 1.1 | -9 | 24 | 78* | -9
O=C(Cc1ccccc1)NN1C(=O)C2C3C=CC(C3)[C@@H]2C1=O (stereo partly specified) | 87 | 1 | -14 | 106 | -7 | 1
Cc1nn(-c2nc3ccccc3[nH]2)c(N)c1-c1ccccc1 | 13 | 1 | -152 | 7 | 91* | 0
Cc1nc(Nc2ccc(F)cc2)[nH]c(=O)c1CCC(C)C | 62 | 1 | 12 | 49 | 53* | -1
COc1ccc(CCNC(=O)c2ccccc2SC)cc1 | nt | 1 | -14 | nt | 6 | -2
O=C(COc1ccccc1)Nc1nc(-c2ccc(S(=O)(=O)N3CCOCC3)cc2)cs1 | 77 | 1 | -12 | 78 | 15 | -5
CC1CCCC(NC(=O)C2CCN(S(=O)(=O)N3CCCCCC3)CC2)C1C (stereo unspecified) | 80 | 1 | -2 | 89 | 10 | 0
CCCOc1cc(CN2CCCCC2)cc(C(C)=O)c1 | 87 | 1 | -17 | 93 | 52* | -4
Cc1ccc(S(=O)(=O)N/N=C/c2ccccc2O)cc1[N+](=O)[O-] | nt | 1.1 | -8 | nt | -4 | -5
COCc1ccc(CN2CCc3c([nH]c4ccccc34)C2C(C)(C)C)o1 (stereo unspecified) | nt | 1.1 | -9 | nt | 50* | -6
CCO[C@H]1OC(C(=O)N2CCN(Cc3ccc4c(c3)OCO4)CC2)=C[C@@H](c2ccc(C(F)(F)F)cc2)[C@@H]1CCCO | nt | 1.1 | -8 | nt | 34 | -6
COc1ccc(N2CCN(c3cc(C)c4ccc(O)cc4n3)CC2)cc1 | 94 | 1 | -12 | 91 | 1 | -4
CCN(CC)CCOC(=O)c1ccc(NC(=O)c2cn(-c3ccccc3)nc2-c2cccs2)cc1 | nt | 1.1 | -14 | nt | 22 | -8
COc1ccc(C/C(N)=N/OC(=O)C(c2ccccc2)c2ccccc2)cc1OC | 83 | 1 | -4 | 87 | 65* | -2
O=C(c1ccc(Cl)cc1)N1CCCCC(Cl)C1=O (stereo unspecified) | nt | 1 | -4 | nt | -4 | -2
CCOc1ccccc1C1N=C(c2ccc(OC)cc2)CC(c2ccccc2O)N1 (stereo unspecified) | nt | 1 | -18 | nt | 51* | 4
Cc1ccc(NC(=O)CN(C)C(=O)c2ccc(S(=O)(=O)N(C)c3ccccc3)cc2)cc1 | nt | 1.1 | -10 | nt | 15 | -7
O=C(/C=C/c1ccccc1Cl)c1ccc[nH]1 | 33 | 1 | -3 | 27 | 74* | 1
COc1ccc(/C(N)=N/OC(=O)c2ccc3c(c2)OCO3)cc1 | 95 | 1 | -13 | 88 | -5 | 0
COc1cccc(CC2(CO)CCCN(Cc3cn[nH]c3-c3ccccc3)C2)c1 (stereo unspecified) | nt | 1 | 3 | nt | 1 | 0
Oc1cccnc1CCc1ccccc1 | nt | 1 | 2 | nt | 6 | -4
COC(=O)c1ccc(CN2C(=O)NC3(CCC(C)CC3)C2=O)cc1 (stereo unspecified) | nt | 1.1 | -9 | nt | -1 | -6
